Data from ChEMBL document CHEMBL1949637, “Anticancer effects of the metabolic products of the resveratrol analogue, DMU-212: structural requirements for potency” (Eur J Med Chem, 2011).
The source made the active and inactive calls. No cut-off for these calls is given here.

Experiments:
Assay type in all cases: functional, cell-based
[1] = test system: MCF7; assay: Cytotoxicity against human MCF7 cells up to 20 uM after 96 hrs by MTT assay
[2] = test system: HepG2; assay: Cytotoxicity against human HepG2 cells up to 20 uM after 96 hrs by MTT assay
[3] = test system: MCF7; assay: Downregulation of beta-tubulin expression in human MCF7 cells at >30 uM after 24 hrs by Western blot analysis
Procedure, shortened: (§1)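 MCF-7 or HepG2 cells seeded at 3 × 10⁵ cells/mL in 6-well plates and treated 24 h at 37 °C with 0, 30, 40 or 50 μM. Lysed in buffer with protease inhibitors and 1 mM DTT, then sonicated. Lysates run on SDS-PAGE (10% resolving gel), wet-blotted to PVDF and probed overnight at 4 °C. Antibodies were anti-β-tubulin 1:400, p53 1:200, cyclin D1 1:200; β-actin 1:400 served as loading reference. Detection by ECL.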

[4] = test system: MCF7; assay: Cell cycle arrest in human MCF7 cells assessed as accumulation at G1 phase at 10 uM after 24 hrs using propidium iodide staining by flow cytometry
Procedure, shortened: (§2)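 Cells cultured in T75 flasks, serum-starved 24 h, then exposed to 10 μM for 24 h. Trypsinised, washed in PBS and fixed in 70% ethanol for at least 2 h. Stained with propidium iodide 50 μg/mL containing RNase A 100 μg/mL. DNA content read by flow cytometry on at least 10,000 events. Percentage of cells in each phase recorded.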

[5] = test system: HepG2; assay: Downregulation of beta-tubulin expression in human HepG2 cells at >30 uM after 24 hrs by Western blot analysis; procedure, shortened: as §1
[6] = test system: MCF7; assay: Cell cycle arrest in human MCF7 cells assessed as accumulation at S phase at 10 uM after 24 hrs using propidium iodide staining by flow cytometry; procedure, shortened: as §2
[7] = test system: MCF7; assay: Induction of apoptosis in human MCF7 cells assessed as nuclear fragmentation at 30 uM after 24 hrs using DAPI staining by immunofluorescence method
Procedure, shortened: (§3)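 MCF-7 cells grown on coverslips (8 × 10⁴ cells/well) and treated 24 h at 10 or 30 μM. Fixed, permeabilised and processed as for β-tubulin immunostaining. DAPI working solution applied at 1:100 for 5 min. Fragmented nuclei scored by fluorescence microscopy.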

[8] = test system: HepG2; assay: Cell cycle arrest in human HepG2 cells assessed as accumulation at G1 phase at 10 uM after 24 hrs using propidium iodide staining by flow cytometry; procedure, shortened: as §2
[9] = test system: HeLa; assay: Cytotoxicity against human HeLa cells after 96 hrs by MTT assay
Procedure, shortened: (§4)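 Cells plated in 96-well plates and allowed 24 h growth. Medium was replaced with serial dilutions, 0.079–20 μM, for 96 h. Viability read spectrophotometrically by MTT reduction. IC₅₀ values taken from at least 3 experiments. MCF-7 cells were kept in RPMI-1640 and HepG2/HeLa in DMEM, each with 10% heat-inactivated FCS.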

[10] = test system: HeLa; assay: Cell cycle arrest in human HeLa cells assessed as accumulation at G2/M phase at 10 uM after 24 hrs using propidium iodide staining by flow cytometry; procedure, shortened: as §2
[11] = test system: HepG2; assay: Downregulation of cyclin D1 expression in human HepG2 cells after 24 hrs by Western blot analysis; procedure, shortened: as §1
[12] = test system: MCF7; assay: Antimitotic activity in human MCF7 cells assessed as effect on beta-tubulin distribution at 10 uM after 24 hrs by immunofluorescence staining
Procedure, shortened: (§5)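 MCF-7 cells seeded on coverslips in 24-well plates, 8 × 10⁴ cells/well, exposed to 10 or 30 μM for 24 or 48 h. Fixed, permeabilised, then stained 1 h at room temperature with anti-β-tubulin (1:200 in PBS/1% FBS). Secondary was AlexaFluor-conjugated anti-mouse IgG (1:500), 1 h in the dark. Read by fluorescence microscopy.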

[13] = test system: MCF7; assay: Antimitotic activity in human MCF7 cells assessed as decrease in localization of beta-tubulin expression around cell nucleus at 30 uM after 48 hrs by immunofluorescence staining; procedure, shortened: as §5
[14] = test system: HepG2; assay: Cytotoxicity against human HepG2 cells after 96 hrs by MTT assay; details: HepG2, 96 h; procedure, shortened: as §4
[15] = test system: MCF7; assay: Induction of apoptosis in human MCF7 cells assessed as nuclear fragmentation at 10 uM after 24 hrs using DAPI staining by immunofluorescence method; procedure, shortened: as §3
[16] = test system: MCF7; assay: Cell cycle arrest in human MCF7 cells assessed as accumulation at G2/M phase at 10 uM after 24 hrs using propidium iodide staining by flow cytometry; procedure, shortened: as §2
[17] = test system: MCF7; assay: Antimitotic activity in human MCF7 cells assessed as decrease in localization of beta-tubulin expression around cell nucleus at 30 uM after 24 hrs by immunofluorescence staining; procedure, shortened: as §5
[18] = test system: HepG2; assay: Cell cycle arrest in human HepG2 cells assessed as accumulation at G2/M phase at 10 uM after 24 hrs using propidium iodide staining by flow cytometry; procedure, shortened: as §2
[19] = test system: HepG2; assay: Cell cycle arrest in human HepG2 cells assessed as accumulation at S phase at 10 uM after 24 hrs using propidium iodide staining by flow cytometry; procedure, shortened: as §2
[20] = test system: MCF7; assay: Cytotoxicity against human MCF7 cells after 96 hrs by MTT assay; details: MCF7, 96 h; procedure, shortened: as §4
[21] = test system: MCF7; assay: Downregulation of cyclin D1 expression in human MCF7 cells after 24 hrs by Western blot analysis; procedure, shortened: as §1
[22] = test system: MCF7; assay: Upregulation of p53 protein expression in human MCF7 cells after 24 hrs by Western blot analysis; procedure, shortened: as §1
[23] = test system: HepG2; assay: Upregulation of p53 protein expression in human HepG2 cells after 24 hrs by Western blot analysis; procedure, shortened: as §1
[24] = test system: HepG2; assay: Induction of apoptosis in human HepG2 cells assessed as upregulation of Bax mRNA level after 24 hrs by RT-PCR analysis
[25] = test system: MCF7; assay: Induction of apoptosis in human MCF7 cells assessed as upregulation of Bax mRNA level after 24 hrs by RT-PCR analysis
[26] = test system: HepG2; assay: Induction of apoptosis in human HepG2 cells assessed as effect on Bcl-xL mRNA level after 24 hrs by RT-PCR analysis
[27] = test system: MCF7; assay: Induction of apoptosis in human MCF7 cells assessed as down-regulation of Bcl-xL mRNA level after 24 hrs by RT-PCR analysis
[28] = test system: HepG2; assay: Induction of apoptosis in human HepG2 cells assessed as increase of ratio of Bax to Bcl-xL mRNA level at 20 to 40 uM after 24 hrs by RT-PCR analysis
[29] = test system: MCF7; assay: Induction of apoptosis in human MCF7 cells assessed as increase of ratio of Bax to Bcl-xL mRNA level at 30 to 40 uM after 24 hrs by RT-PCR analysis

| SMILES | Activity [1] | Activity [2] | Activity [3] | Activity [4] | Activity [5] | Activity [6] | Activity [7] | Activity [8] | Activity [9] | Activity [10] | Activity [11] | Activity [12] | Activity [13] | Activity [15] | Activity [16] | Activity [17] | Activity [18] | Activity [19] | Activity [21] | Activity [22] | other results |
| --- | --- | --- | --- | --- | --- | --- | --- | --- | --- | --- | --- | --- | --- | --- | --- | --- | --- | --- | --- | --- | --- |
| COc1ccc(/C=C/c2cc(O)c(OC)c(OC)c2)cc1 | inactive | inactive |  |  |  |  |  |  |  |  |  |  |  |  |  |  |  |  |  |  |  |
| COc1ccc(/C=C/c2cc(OC)c(OC)c(OC)c2)cc1 |  |  | Active | Active | Active | Active | Active | Active | Active | Active | Dose-dependent effect | inactive | Active | inactive | Active | Active | Active | Active | Dose-dependent effect | Dose-dependent effect | IC50 [14]: 300 nM; IC50 [20]: 300 nM; Activity [23]: Dose-dependent effect |
| COc1ccc(/C=C/c2cc(OC)c(OC)c(OC)c2)cc1O | Active | Active | Active | Active | Active | Active | Active | Active | Active | Active | Dose-dependent effect | inactive | Active | inactive | Active | Active | Active | Active | Dose-dependent effect | Dose-dependent effect | Activity [24]: Dose-dependent effect; Activity [25]: Dose-dependent effect; Activity [26]: inactive; Activity [27]: Active; Activity [28]: Active; Activity [29]: Active; Activity [23]: Dose-dependent effect |
| COc1ccc(/C=C/c2cc(OC)c(O)c(OC)c2)cc1 | inactive | inactive |  |  |  |  |  |  |  |  |  |  |  |  |  |  |  |  |  |  |  |
| COc1cc(/C=C/c2ccc(O)cc2)cc(OC)c1OC | inactive | inactive |  |  |  |  |  |  |  |  |  |  |  |  |  |  |  |  |  |  |  |
